Paper PMC4233149 (Clinical cancer research : an official journal of the …, 2014)

Tests used:
[1] = Plasma pharmacokinetics, QW schedule; format: in vivo, human
Summary of the method: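 Plasma was sampled after the first and last weekly oral dose of cycle 1 (90–300mg). Concentrations were analysed non-compartmentally for AUC0-168h, Cmax, C48h […], Tmax and apparent terminal t1/2. Last-day/day-1 ratios were derived for AUC, Cmax and C48h.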

pThr246 PRAS40 = test: PD biomarker in platelet-rich plasma; format: in vivo, human; conditions: 60mg QOD, PRP
Summary of the method: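 Platelet-rich plasma was collected at baseline and at 3, 6, 24 and 48h on oral 60mg QOD dosing. pThr246 PRAS40 was measured by MSD electrochemiluminescence assay validated to Good Clinical Practice standards. Values were expressed as percent of individual baseline, averaged per timepoint, and compared with baseline by paired t-test.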

In the case of NC1(c2ccc(-c3nc4ccn5c(=O)[nH]nc5c4cc3-c3ccccc3)cc2)CCC1 [MK-2206], the “C48h Last Day / Day1 Ratio (geometric mean)” value (from here on “C48h Last Day / Day1 Ratio”) ([1]; 90mg QW) is reported as 1.61, the “Tmax, median (min - max)” value ([1]; 90mg QW, Day 1) is reported as 6.0 (4.0-10.0) h and the “Tmax, median (min - max)” value ([1]; 90mg QW, Last Day of cycle 1) is reported as 4.0 (4.0-4.0) h. For the same compound, the “dose proportionality of AUC and Cmax” value ([1]; 90mg to 300mg QW) was “increased in a dose-proportional manner”, the “decline of plasma concentrations” value ([1]; 90mg, 135mg, 200mg, 250mg and 300mg QW) was “declined in a mono-exponential manner” and the “auto-induction of metabolizing enzymes” value ([1]; 90mg-300mg QW, cycle 1) was “no auto-induction of MK-2206 metabolizing enzymes”. The “AUC0-168h Last Day / Day1 Ratio (geometric mean)” value ([1]; 135mg QW) was 1.91, the “C48h Last Day / Day1 Ratio” value ([1]; 135mg QW) was 1.86 and the “Cmax Last Day / Day1 Ratio (geometric mean)” value ([1]; 135mg QW) was 1.95. For the same compound, the “Tmax, median (min - max)” value ([1]; 135mg QW, Day 1) was 4.0 (4.0-10.0) h, the Tmax ([1]; 150mg QW, Last Day of cycle 1, N=1) was 4.0 h and the “AUC0-168h Last Day / Day1 Ratio (geometric mean)” value ([1]; 200mg QW) was 1.54. The “C48h Last Day / Day1 Ratio” value ([1]; 200mg QW) was 1.49, the “Cmax Last Day / Day1 Ratio (geometric mean)” value ([1]; 200mg QW) was 1.33 and the “Tmax, median (min - max)” value ([1]; 200mg QW, Day 1) was 6.0 (4.0-10.0) h. For the same compound, the “Tmax, median (min - max)” value ([1]; 200mg QW, Last Day of cycle 1) was 6.0 (4.0-24.0) h, the “Tmax, median (min - max)” value ([1]; 250mg QW, Day 1) was 6.0 (4.0-6.0) h and the Tmax ([1]; 250mg QW, Last Day of cycle 1, N=1) was 4.0 h. The “Tmax, median (min - max)” value ([1]; 300mg QW, Day 1) was 4.0 (4.0-6.0) h, the “percent coefficient of variations (CVs) of AUC and Cmax” value ([1]; QW schedule, inter-patient variability) was 12% to 71 and the “Cmax at 200mg QW compared with 60mg QOD” value ([1]; higher at 200mg QW) was “about 2 fold”. The half-life ([1]; human, plasma, oral, 90 mg) was 71.6 ± 12.2 h, the concentration at 48 h ([1]; human, plasma, oral, 90 mg, C48h Mean ± SD, 90mg QW, Day 1, plasma) was 50.9 ± 38.2 nM and the concentration at 48 h ([1]; human, plasma, oral, 90 mg, C48h Mean ± SD, 90mg QW, Last Day of cycle 1, plasma) was 79.3 ± 33.7 nM. It also gave a concentration at 48 h ([1]; human, plasma, oral, 90 mg, mean C48h, 90mg QW, multiple dose) of 79.3 nM, a Tmax ([1]; human, plasma, oral, 135 mg) of 5 h and a half-life ([1]; human, plasma, oral, 135 mg) of 88.9 ± 26.9 h. It also gave a concentration at 48 h ([1]; human, plasma, oral, 135 mg, C48h Mean ± SD, 135mg QW, Day 1, plasma) of 90.3 ± 25.1 nM, a concentration at 48 h ([1]; human, plasma, oral, 135 mg, mean C48h, 135mg QW, multiple dose) of 158 nM and a Tmax ([1]; human, plasma, oral, 150 mg) of 4 to 10 h. It also gave a half-life ([1]; human, plasma, oral, 150 mg) of 64.4 h, an AUC(0-t) ([1]; human, plasma, oral, 150 mg, AUC0-168h Mean, 150mg QW, Day 1, plasma, N=2) of 20.7 µM·h and a concentration at 48 h ([1]; human, plasma, oral, 150 mg, C48h, 150mg QW, Last Day of cycle 1, plasma, N=1) of 185 nM. The concentration at 48 h ([1]; human, plasma, oral, 150 mg, C48h Mean, 150mg QW, Day 1, plasma, N=2) was 155 nM, the Cmax ([1]; human, plasma, oral, 150 mg, Cmax Mean, 150mg QW, Day 1, plasma, N=2) was 337 nM and the Cmax ([1]; human, plasma, oral, 150 mg, Cmax, 150mg QW, Last Day of cycle 1, plasma, N=1) was 346 nM. For the same compound, the concentration at 48 h ([1]; human, plasma, oral, 200 mg, C48h Mean ± SD, 200mg QW, Day 1, plasma) was 121 ± 47.4 nM, the concentration at 48 h ([1]; human, plasma, oral, 200 mg, mean C48h, 200mg QW, multiple dose) was 187 nM and the half-life ([1]; human, plasma, oral, 250 mg) was 53.7 h. For the same compound, the concentration at 48 h ([1]; human, plasma, oral, 250 mg, C48h, 250mg QW, Last Day of cycle 1, plasma, N=1) was 74.8 nM, the concentration at 48 h ([1]; human, plasma, oral, 250 mg, C48h Mean ± SD, 250mg QW, Day 1, plasma) was 103 ± 19.6 nM and the Cmax ([1]; human, plasma, oral, 250 mg, Cmax, 250mg QW, Last Day of cycle 1, plasma, N=1) was 169 nM. The concentration at 48 h ([1]; human, plasma, oral, 300 mg, C48h Mean, 300mg QW, Day 1, plasma) was 253 nM, the Cmax ([1]; human, plasma, oral, 300 mg, mean Cmax after the first dose, 300mg QW cohort) was 466 nM and the Cmax ([1]; human, plasma, oral, mean Cmax levels after multiple QW dose administration, 90mg to 250mg QW) was 153 to 245 nM. For the same compound, the “time of maximum suppression of pThr246 PRAS40 post-MK-2206” value (pThr246 PRAS40) was 6 h, the “mean pThr246 PRAS40 levels, % of baseline levels” value (“mean pThr246 PRAS40 levels, %” for short) (pThr246 PRAS40; 3h) was 79.8% and the “mean pThr246 PRAS40 levels, %” value (pThr246 PRAS40; 6h) was 79.7%. For the same compound, the “mean pThr246 PRAS40 levels, %” value (pThr246 PRAS40; 24h) was 86.9%.
